Experiment [1] relates to L1210. Nature of the experiment: The in vitro cytotoxicity against L1210 cells was evaluated. In kind it is functional, cell-based. As to conditions: Mus musculus. The essentials: (§1)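 L1210 cells were grown in static suspension in Fischer's medium with 10% heat-inactivated horse serum. Cells were counted at 0, 48 and 96 h across a range of compound concentrations. Growth rate is the ratio of control to treated population-doubling time; the 48–96 h rate was used if growth slowed. IC50 is the concentration giving 50% of control growth rate; highest concentration tested was 100 μM.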

For experiment [2], the system named is HFF. Nature of the experiment: Antiviral activity was determined by the HCMV plaque assay using HFF cells. In kind it is functional, cell-based. The note with it: Homo sapiens. The essentials: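 HCMV Towne strain (plaque-purified isolate Po) on HFF monolayers grown in MEM with Earle's salts and 10% FBS. Inoculum held approximately 50 PFU. Compounds were dissolved in the overlay medium and plaques counted. IC50 came from linear regression of percent inhibition against log concentration. Ganciclovir was the positive control.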

The subject of experiment [3] is KB. Kind of experiment: Antiviral activity was estimated by HSV-1 ELISA method. In kind it is functional, cell-based. The note with it: Homo sapiens. The essentials:
(§2)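 HSV-1 S-148 strain was assayed by enzyme immunoassay (ELISA) in quadruplicate wells. The reported value is the average IC50, taken from linear regression of percent inhibition against log drug concentration. Acyclovir served as the positive control, and sets were rejected if it deviated more than 1.5 standard deviations from its mean.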

For experiment [4], the system named is KB. Nature of the experiment: Cytotoxicity in KB cells. In kind it is functional, cell-based. The note with it: Homo sapiens. The method in brief:
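KB cells grown in MEM with Hank's salts and 5% FBS. Growth was measured spectrophotometrically by crystal violet staining 2 days after drug treatment, in quadruplicate wells. IC50 was taken from linear regression of percent inhibition against log concentration. 2-Acetylpyridine thiosemicarbazone was the positive control.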

The test system of experiment [5] is HFF. Nature of the experiment: Cytotoxicity in HFF cells was estimated by the visual scoring of cells not affected by virus infection in the plaque reduction assay. The note with it: Homo sapiens.
In experiment [6] the test system is KB. Kind of experiment: Antiviral activity was estimated by HSV-1 ELISA method (data of single experiment). In kind it is functional, cell-based. As to conditions: Homo sapiens. The essentials: as §2
Experiment [7] concerns L1210. Kind of experiment: cytotoxicity in L1210 cell culture(cell proliferation inhibited by 50%). In kind it is functional, cell-based. As to conditions: Mus musculus. The method in brief: as §1
Experiment [8] deals with L1210. Kind of experiment: Cytotoxicity in L1210 cell culture(cell proliferation inhibited by 50%). In kind it is functional, cell-based. As to conditions: Mus musculus. The method in brief: as §1
For experiment [9], the system named is KB. Nature of the experiment: Antiviral activity was estimated by HSV-1 ELISA method. In kind it is functional, cell-based. As to conditions: Homo sapiens. The method in brief:
as §2

The subject of experiment [10] is HFF. Kind of experiment: Antiviral activity was estimated by the HCMV yield reduction experiments. As to conditions: Homo sapiens. In kind it is functional. The essentials:
(§3)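 HCMV Towne strain yield reduction assay. Results are given as IC90, derived by linear regression of percent inhibition against log drug concentration. Ganciclovir was the positive control.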

The subject of experiment [11] is HFF. Nature of the experiment: Antiviral activity was estimated by the HCMV yield reduction experiments. In kind it is functional. The note with it: Homo sapiens. The essentials:
as §3

Usually IC50 stands for the midpoint of a concentration-inhibition curve. The IC90 is the concentration at which the effect reaches the 90% level.

On to `Nc1nnc(O)c2c1ccn2C1CCC(CO)O1` (stereo unspecified), for which the IC50 with L1210 [1], in the experiment with HFF [2], in the experiment on KB [3], in the experiment on KB [4] and in the experiment on HFF [5] was greater than 100 µM throughout.

`Nc1nnc(O)c2c1ccn2COC(CO)CO`: the IC50 with HFF [2], in the experiment with KB [6], in the experiment with L1210 [7], with KB [4] and in the experiment on HFF [5] was greater than 100 µM throughout.

For the molecule `Nc1nnc(O)c2c1c(Br)cn2COC(CO)CO`, the IC50 in the experiment on HFF [2], in the experiment with L1210 [8], in the experiment with KB [4], in the experiment on HFF [5] and in the experiment with KB [9] was greater than 100 µM each time.

For the molecule `Nc1nnc(O)c2c1ccn2[C@@H]1O[C@H](CO)[C@@H](O)[C@H]1O`, the IC50 is 90 µM in the experiment with KB [3] and greater than 100 µM with HFF [5].

`Nc1n[nH]c(=O)c2c1c(Br)cn2[C@@H]1O[C@H](CO)[C@@H](O)[C@@H]1O`: in the experiment with HFF [10], the IC90 was 6.3 µM. Besides, the IC50 is 18 µM in the experiment with L1210 [1]; 2.7 µM with HFF [2]; 20 µM in the experiment on KB [3]; 15 µM in the experiment on KB [4]; 32 µM in the experiment on HFF [5].

As to `Nc1nnc(O)c2c1ccn2[C@@H]1O[C@H](CO)[C@@H](O)[C@@H]1O`, the IC50 in the experiment with L1210 [1] is 100 µM; in the experiment on HFF [2], greater than 100 µM; with KB [3], 90 µM; with HFF [5], greater than 100 µM.

Regarding `Nc1n[nH]c(=O)c2c1c(Br)cn2[C@@H]1O[C@H](CO)[C@@H](O)[C@H]1O`, the IC90 in the experiment with HFF [10] was 0.04 µM. In addition, the IC50 was 0.1 µM in the experiment on HFF [2] and 2 µM with KB [3].

On to `Nc1n[nH]c(=O)c2c1ccn2[C@H]1C[C@H](O)[C@@H](CO)O1`, for which the IC50 is greater than 100 µM in the experiment on HFF [2]; 128 µM in the experiment on KB [3]; greater than 100 µM with L1210 [8]; greater than 100 µM in the experiment on KB [4]; greater than 100 µM in the experiment on HFF [5].

`Nc1nnc(O)c2c1c(Br)cn2C1CCC(CO)O1` (stereo unspecified): in the experiment with HFF [10], the concentration for an effect of 90% (IC90) is 10 µM. Besides, the IC50 in the experiment on L1210 [1] is 38 µM; with HFF [2], 12 µM; with KB [3], 27 µM; in the experiment with KB [4], 10 µM; in the experiment on HFF [5] it was 32 µM.

Take `Nc1nnc(O)c2c1c(I)cn2C1O[C@H](CO)[C@@H](O)[C@H]1O` (stereo partly specified): the IC90 with HFF [10] was 0.02 µM. For the same molecule, the results for the 50% inhibitory concentration (IC50) in the experiment with L1210 [1], in the experiment with HFF [2] and with KB [3] were 0.02 µM, 0.4 µM and 4.5 µM, respectively.

Regarding `Nc1nnc(O)c2c1c(Cl)cn2C1O[C@H](CO)[C@@H](O)[C@H]1O` (stereo partly specified), the IC90 in the experiment on HFF [10] is 0.7 µM. Moreover, the results for the IC50 in the experiment on HFF [2] and with KB [3] were 0.2 µM and 6.8 µM, respectively.

Turning to `Nc1nc2c(ncn2COC(CO)CO)c(=O)[nH]1` [GANCICLOVIR], the IC90 with HFF [11] is 1.8 µM. For the same molecule, the IC50 in the experiment with HFF [2] was 7.7 µM; in the experiment on KB [6], 3.5 µM.

These data come from ChEMBL document CHEMBL1129959, “Synthesis and antiproliferative and antiviral activity of carbohydrate-modified pyrrolo[2,3-d]pyridazin-7-one nucleosides” (J Med Chem, 1997).
